Reference: PMC3880594 (Journal of medicinal chemistry, 2013)

Experiments:
[1] = system: MCF-7/ADR cells (adriamycin-resistant MCF-7 clone); assay: Growth inhibition of drug-resistant breast cancer cells; type: cell-based, human; conditions: concentrations from 1 μM to 10 μM, 48 h
[2] = system: Bcl-2, Bax, NF-κB (p65), PARP, caspase-3 in MDA-MB-231 cells; assay: Western blot of apoptosis related proteins; type: cell-based, human; conditions: 48 h; 10 and 19 at 2.5-10 μM, 1 at 10-30 μM
Summary of the method: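 MDA-MB-231 cells exposed to test compound or DMSO for 48 h, then lysed; protein measured by Bradford against BSA. 30 μg per lane resolved by SDS-PAGE and blotted to PVDF, blocked in 5% non-fat milk. Primary antibodies overnight: Bcl-2 1:200, Bax 1:1000, PARP 1:10000, NF-κB 1:2000, caspase-3 1:1000, β-actin 1:20000. Secondary antibody applied, then ECL detection.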

[3] = system: MDA-MB-231, a TNBC cell line; conditions: same dose range effective for MCF-7 cells; ref 9a; cited from earlier work
MDA-MB-231 cells [4] = assay: Colony formation assay; type: cell-based, human; conditions: 0.625-10 μM, two weeks
Summary of the method: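 MDA-MB-231 cells seeded at 800 cells/well in regular medium; after 24 h, test compound (0.625, 1.25, 2.5, 5 or 10 μM) or DMSO vehicle added. Drug-containing medium renewed every 72 h for two weeks. Wells stained with 0.01% crystal violet for 10 min, PBS-washed and dried, then whole-well density quantified digitally. Triplicate; one-way ANOVA, SD shown.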

MDA-MB-231 cells [5] = assay: Cell apoptosis assay; type: cell-based, human; conditions: MDA-MB-231 cells, 1.0, 5.0, 10 μM, 24 h
[6] = system: MCF-7 (ER-positive) breast cancer cells; assay: MTT antiproliferation assay, MCF-7; type: cell-based, human; conditions: MCF-7 and MDA-MB-231 cells
Summary of the method: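 Human breast cancer lines MCF-7 (ER-positive) and MDA-MB-231 (triple-negative) were used, with oridonin tested alongside. MTT antiproliferation read-out: after the MTT step, solution replaced by DMSO, OD at 550 nm after 10 min. Each concentration in quadruplicate wells. IC50 by curve fitting. Mean ± SE of three independent experiments.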

[7] = system: HMEC (human normal mammary epithelial cells); assay: Growth inhibition of normal human mammary epithelial cells; type: cell-based; conditions: 10 μM, 24 h; p < 0.05
[8] = system: MDA-MB-231 xenograft tumors; assay: MDA-MB-231 xenograft tumor model; type: in vivo; conditions: 5 mg/kg i.p., nude mice

SMILES	growth inhibitory activity on MCF-7/ADR cells [1]	Bax protein level [2]	Bcl-2 protein level [2]	NF-κB (p65) protein expression [2]	PARP cleavage (116 kDa to 25 kDa) [2]	caspase-3 activation [2]	growth of MDA-MB-231 [3]	inhibition of colony formation (MDA-MB-231 cells [4])	induction of apoptosis (MDA-MB-231 cells [5])	antiproliferative activities (in words) [6]	toxicity to HMEC compared with oridonin [7]	tolerability / body weight [8]
C=C1C(=O)[C@]23[C@H](O)[C@H]1CC[C@H]2[C@@]12CO[C@]3(O)[C@@H](O)[C@@H]1C(C)(C)CC[C@@H]2O [Compound 1, Oridonin, reference compound]	no growth inhibitory activity	up-regulation	down-regulation	down-regulation	up-regulation of Bax and cleaved PARP	did not activate caspase-3 cleavage	failed to reduce the growth					
C=C1C(=O)[C@@]23[C@@H]4OC(C)(C)O[C@]25OC[C@]2(C(=O)C(C=O)=CC(C)(C)[C@H]2[C@@H]5O)[C@@H]3CC[C@@H]14 [Compound 10, (3S,3aR,3a^1R,6aR,7S,7aR,11aS,11bS)-7-hydroxy-5,5,8,8-tetramethyl-15-methylene-11,14-dioxo-2,3,3a,7,7a,8,11,11b-octahydro-1H-6a,11a-(epoxymethano)-3,3a^1-ethanophenanthro[1,10-de][1,3]dioxine-10-carbaldehyde]		up-regulation	down-regulation	significant decrease	triggered PARP cleavage	activated caspase-3 in a dose-dependent manner		inhibit the colony formation	significant effects to induce apoptosis of MDA-MB-231 cells in a dose-dependent manner			
C=C1C(=O)[C@@]23C(=O)[C@@H](O)[C@@H]4C(C)(C)[C@@H]5OC[C@]4(C(=O)/C5=C/OC)[C@@H]2CC[C@@H]1[C@H]3O [Compound 13, (3S,4aR,5S,6aR,9S,11aS,11bS,14R,E)-5,14-dihydroxy-2-(methoxymethylene)-4,4-dimethyl-8-methyleneoctahydro-1H-3,11b-(epoxymethano)-6a,9-methanocyclohepta[a]naphthalene-1,6,7(2H,8H)-trione]										no obvious antiproliferative activities		
C=C1C(=O)[C@@]23C(=O)[C@@H](O)[C@@H]4C(C)(C)[C@@H]5OC[C@]4(C(=O)/C5=C\O)[C@@H]2CC[C@@H]1[C@H]3O [Compound 14, (3S,4aR,5S,6aR,9S,11aS,11bS,14R,Z)-5,14-dihydroxy-2-(hydroxymethylene)-4,4-dimethyl-8-methyleneoctahydro-1H-3,11b-(epoxymethano)-6a,9-methanocyclohepta[a]naphthalene-1,6,7(2H,8H)-trione]										no obvious antiproliferative activities		
C=C1C(=O)[C@@]23[C@@H]4OC(C)(C)O[C@]25OC[C@]2(C=CC(=O)C(C)(C)[C@H]2[C@@H]5O)[C@@H]3CC[C@@H]14 [Compound 19, (3S,3aR,3a^1R,6aR,7S,7aS,11aR,11bS)-7-hydroxy-5,5,8,8-tetramethyl-15-methylene-3,3a,7,7a,8,11b-hexahydro-1H-6a,11a-(epoxymethano)-3,3a^1-ethanophenanthro[1,10-de][1,3]dioxine-9,14(2H)-dione]		up-regulation	down-regulation	significant decrease	triggered PARP cleavage	activated caspase-3 in a dose-dependent manner		significantly blocked the colony formation of MDA-MB-231 cells at a submicromolar concentration	significant effects to induce apoptosis of MDA-MB-231 cells in a dose-dependent manner		lower toxicity at 10 μM than oridonin	no significant loss of body weight
